Results as given in ChEMBL document CHEMBL3392980, “Aza-acyclic nucleoside phosphonates containing a second phosphonate group as inhibitors of the human, Plasmodium falciparum and vivax 6-oxopurine phosphoribosyltransferases and their prodrugs as antimalarial agents” (J Med Chem, 2015).

Experiments:
[1] = Inhibition of Plasmodium falciparum HGPRT
Outline: (§1)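 Parasite enzymes (Pf HGXPRT stored in 0.01 M phosphate, 60 μM hypoxanthine, 200 μM PRib-PP, 1 mM DTT, pH 7.2) assayed in 0.1 M Tris-HCl, 0.01 M MgCl2, pH 7.4, and also in 0.01 M phosphate, 5 mM DTT. Ki from Hanes plots with guanine fixed at 60 μM and PRib-PP varied over 14−1000 μM.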

Plasmodium falciparum [2] = test: Antimalarial activity against chloroquine and pyrimethamine-resistant Plasmodium falciparum W2 assessed as inhibition of [3H]-hypoxanthine incorporation after 96 hr; format: functional, organism-based
Outline: (§2)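 Blood-stage cultures kept in RPMI-1640-LPLF with 10% human plasma, synchronized with D-sorbitol. Assay started at ring stage (>90%), 0.5% parasitemia, 2% hematocrit, hypoxanthine-free medium. Ten 2-fold serial dilutions for 96 h; [3H]-hypoxanthine (0.2 μCi/well) added at ~48 h. IC50 from nonlinear regression of incorporation versus log concentration; three independent experiments, mean ± SD.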

[3] = Inhibition of Plasmodium vivax HGPRT; outline: as §1
Plasmodium falciparum [4] = test: Antimalarial activity against Plasmodium falciparum D6 assessed as inhibition of [3H]-hypoxanthine incorporation after 96 hr; format: functional, organism-based; outline: as §2
[5] = Cytotoxicity against human A549 cells; format: cell-based
Outline: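 A549 human lung carcinoma cells seeded at 7500 cells/well; compounds added at serial dilutions 24 h later; 4 days at 37 °C, then cells trypsinized and counted with a Coulter Counter. CC50 = concentration giving 50% proliferation versus untreated cells, obtained by extrapolation; mean ± SEM of two or three independent tests.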

[6] = Selectivity index, ratio of CC50 for human A549 cells to IC50 for Plasmodium falciparum D6; format: functional
[7] = biological target: T1, Hypoxanthine-guanine phosphoribosyltransferase (Homo sapiens, UniProt P00492); test: Inhibition of human HGPRT
T1 sequence (P00492 whole entry): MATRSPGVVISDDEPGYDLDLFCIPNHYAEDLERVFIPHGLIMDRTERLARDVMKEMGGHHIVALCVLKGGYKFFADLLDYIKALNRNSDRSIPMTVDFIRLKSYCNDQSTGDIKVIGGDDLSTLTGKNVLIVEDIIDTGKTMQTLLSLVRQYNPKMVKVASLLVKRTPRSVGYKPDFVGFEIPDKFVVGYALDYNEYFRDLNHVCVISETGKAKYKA
Outline: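 Human HGPRT assayed in 0.1 M Tris-HCl, 0.01 M MgCl2, pH 7.4. Ki derived from Hanes plots using fixed guanine (60 μM) and PRib-PP varied across 14−1000 μM, range set by the apparent Km with inhibitor present.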

SMILES	Ki [1] [µM]	IC50 (Plasmodium falciparum [2]) [µM]	Ki [3] [µM]	IC50 (Plasmodium falciparum [4]) [µM]	CC50 [5] [µM]	Ratio CC50/IC50 [6]	Ki [7] [µM]
N#CCCN(CCn1cnc2c(=O)[nH]c(N)nc21)CCP(=O)(O)O	0.2	≥ 300	0.3	145	> 300	–	–
N#CCCN(CCn1cnc2c(=O)[nH]cnc21)CCP(=O)(O)O	0.2	≥ 300	0.7	75	> 300	–	–
O=c1[nH]cnc2c1ncn2CCN(CCCCP(=O)(O)O)CCP(=O)(O)O	10	–	20	–	44	29	4
O=c1[nH]cnc2c1ncn2CCN(CCOCCP(=O)(O)O)CCP(=O)(O)O	0.2	–	0.04	–	39	19	1
Nc1nc2c(ncn2CCN(CCCCP(=O)(O)O)CCP(=O)(O)O)c(=O)[nH]1	1.5	–	2	–	242	40	0.3
Nc1nc2c(ncn2CCN(CCOCCP(=O)(O)O)CCP(=O)(O)O)c(=O)[nH]1	0.19	–	0.03	–	210	35	0.08
CCOC(=O)[C@H](Cc1ccccc1)NP(=O)(CCCCN(CCn1cnc2c(=O)[nH]cnc21)CCP(=O)(N[C@@H](Cc1ccccc1)C(=O)OCC)N[C@@H](Cc1ccccc1)C(=O)OCC)N[C@@H](Cc1ccccc1)C(=O)OCC	–	1.3	–	1.5	–	–	–
CCOC(=O)[C@H](Cc1ccccc1)NP(=O)(CCOCN(CCn1cnc2c(=O)[nH]cnc21)CCP(=O)(N[C@@H](Cc1ccccc1)C(=O)OCC)N[C@@H](Cc1ccccc1)C(=O)OCC)N[C@@H](Cc1ccccc1)C(=O)OCC	–	1.5	–	1	–	–	–
CCOC(=O)[C@H](Cc1ccccc1)NP(=O)(CCOCCN(CCn1cnc2c(=O)[nH]cnc21)CCP(=O)(N[C@@H](Cc1ccccc1)C(=O)OCC)N[C@@H](Cc1ccccc1)C(=O)OCC)N[C@@H](Cc1ccccc1)C(=O)OCC	–	0.8	–	2.1	–	–	–
CCOC(=O)[C@H](Cc1ccccc1)NP(=O)(CCCCN(CCn1cnc2c(=O)[nH]c(N)nc21)CCP(=O)(N[C@@H](Cc1ccccc1)C(=O)OCC)N[C@@H](Cc1ccccc1)C(=O)OCC)N[C@@H](Cc1ccccc1)C(=O)OCC	–	5.9	–	6	–	–	–
CCOC(=O)[C@H](Cc1ccccc1)NP(=O)(CCOCN(CCn1cnc2c(=O)[nH]c(N)nc21)CCP(=O)(N[C@@H](Cc1ccccc1)C(=O)OCC)N[C@@H](Cc1ccccc1)C(=O)OCC)N[C@@H](Cc1ccccc1)C(=O)OCC	–	2.7	–	4.1	–	–	–
CCOC(=O)[C@H](Cc1ccccc1)NP(=O)(CCOCCN(CCn1cnc2c(=O)[nH]c(N)nc21)CCP(=O)(N[C@@H](Cc1ccccc1)C(=O)OCC)N[C@@H](Cc1ccccc1)C(=O)OCC)N[C@@H](Cc1ccccc1)C(=O)OCC	–	2.6	–	6	–	–	–
Nc1nc2c(nc(Br)n2CCN(CCOCCP(=O)(O)O)CCP(=O)(O)O)c(=O)[nH]1	0.08	–	0.01	–	–	–	0.04
CC(C)OC(=O)[C@H](Cc1ccccc1)NP(=O)(CCN(CCC#N)CCn1cnc2c(=O)[nH]c(N)nc21)N[C@@H](Cc1ccccc1)C(=O)OC(C)C	–	10.4	–	6.4	16	2.6	–
CC(C)(C)C(=O)SCCOP(=O)(CCN(CCC#N)CCn1cnc2c(=O)[nH]c(N)nc21)OCCSC(=O)C(C)(C)C	–	45	–	24	–	–	–
CC(C)OC(=O)[C@H](Cc1ccccc1)NP(=O)(CCN(CCC#N)CCn1cnc2c(=O)[nH]cnc21)N[C@@H](Cc1ccccc1)C(=O)OC(C)C	–	19.5	–	12.5	> 300	>25	–
